Marks after values point to notes of the source that are not given here.
What was measured:
Type in all cases: in vivo, human
[1] = test system: patients with advanced or metastatic solid tumours; experiment: Safety: treatment-emergent adverse events
Outline: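 Safety covered monotherapy Parts 1a/2, with oral tablet or capsule dosing twice daily on days 1–28 of 28-day cycles. TEAEs were graded by CTCAE v4.03, which counts malignant progression as an AE. Laboratory values, vital signs and physical examinations were also monitored. The safety population was all patients receiving ≥1 dose. DLTs were defined as grade 3–4 toxicities, urea cycle inhibition, or AUC0–12h >100 µg.h/mL.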

[2] = test system: urea cycle; experiment: Urea cycle inhibition monitored via orotic acid levels
[3] = test system: advanced or metastatic solid tumours; experiment: Antitumour activity per RECIST v1.1
Outline: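 Part 1a monotherapy dose escalation used a standard 3+3 design, with 8 dose levels from 50 mg to 1000 mg. The test compound was given orally twice daily as tablet or capsule on days 1–28 of 28-day cycles. BOR, ORR and PFS followed RECIST v1.1, with confirmed responses unless stated otherwise. Response-evaluable patients had ≥1 dose, a baseline scan and ≥1 postbaseline scan, or qualifying discontinuation.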

[4] = monotherapy dose escalation Part 1a total (n=25)
[5] = monotherapy dose escalation Part 1a total (n=30)
[6] = monotherapy dose expansion Part 2 total (n=73)
[7] = monotherapy dose expansion Part 2 total (n=77)

## C[C@H](N)C(=O)N1C[C@H](CCCB(O)O)[C@](N)(C(=O)O)C1 [INCB001158]
[1]; monotherapy 100 mg bid (n=85)
  Vomiting, any-grade TEAE: 9 (10.6) n (%)
[1]; monotherapy 100 mg bid (n=85), related to INCB001158 treatment
  Colitis, irTEAE: 1 (1.2)¶ n (%)
[1]; monotherapy 150 mg bid (n=7)
  ALT increased, any-grade TEAE: 1 (14.3) n (%)
  AST increased, any-grade TEAE: 1 (14.3) n (%)
  Abdominal pain, any-grade TEAE: 1 (14.3) n (%)
  Abdominal pain, grade ≥3 TEAE: 0 n (%)
  Anaemia, any-grade TEAE: 0 n (%)
  Anaemia, grade ≥3 TEAE: 0 n (%)
  Any TEAE: 7 (100.0) n (%)
  Any grade ≥3 TEAE: 1 (14.3) n (%)
  Any irTEAE: 0 n (%)
  Colitis, irTEAE: 0 n (%)
  Constipation, any-grade TEAE: 2 (28.6) n (%)
  Decreased appetite, any-grade TEAE: 2 (28.6) n (%)
  Diarrhoea, any-grade TEAE: 1 (14.3) n (%)
  Fatigue, any-grade TEAE: 3 (42.9) n (%)
  Fatigue, grade ≥3 TEAE: 0 n (%)
  Hypoalbuminaemia, any-grade TEAE: 1 (14.3) n (%)
  Hyponatraemia, any-grade TEAE: 1 (14.3) n (%)
  Hyponatraemia, grade ≥3 TEAE: 1 (14.3) n (%)
  Malignant neoplasm progression, grade ≥3 TEAE: 0 n (%)
  Nausea, any-grade TEAE: 1 (14.3) n (%)
  Oedema peripheral, any-grade TEAE: 1 (14.3) n (%)
  Vomiting, any-grade TEAE: 0 n (%)
[1]; monotherapy 150 mg two times per day, one DLT
  DLT: treatment-related grade 2 malaise
[1]; monotherapy (8 patients)
  TEAEs leading to INCB001158 discontinuation: 7.5%
[1]; monotherapy (10 patients), none considered related to INCB001158
  fatal TEAEs: 9.3%
[1]; monotherapy (33 patients)
  TEAEs leading to INCB001158 dose interruption: 30.8%
[1]; monotherapy (36 patients)
  Serious TEAEs: 33.6%
[1]; monotherapy (N=107)
  patients with grade ≥3 TEAEs: 45.8%
[1]; monotherapy (n=10/107)
  INCB001158-related fatigue: 9.3%
  INCB001158-related nausea: 9.3%
[1]; monotherapy Parts 1a/2
  TEAEs grade 1/2 in severity: 54.2%
[1]; monotherapy Total (N=107)
  ALT increased, any-grade TEAE: 5 (4.7) n (%)
  AST increased, any-grade TEAE: 10 (9.3) n (%)
  Abdominal pain, any-grade TEAE: 18 (16.8) n (%)
  Abdominal pain, grade ≥3 TEAE: 6 (5.6) n (%)
  Anaemia, any-grade TEAE: 17 (15.9) n (%)
  Anaemia, grade ≥3 TEAE: 6 (5.6) n (%)
  Any TEAE: 102 (95.3) n (%)
  Any grade ≥3 TEAE: 49 (45.8) n (%)
  Any irTEAE: 1 (0.9) n (%)
  Colitis, irTEAE: 1 (0.9) n (%)
  Constipation, any-grade TEAE: 23 (21.5) n (%)
  Decreased appetite, any-grade TEAE: 21 (19.6) n (%)
  Diarrhoea, any-grade TEAE: 6 (5.6) n (%)
  Fatigue, any-grade TEAE: 30 (28.0) n (%)
  Fatigue, grade ≥3 TEAE: 6 (5.6) n (%)
  Hypoalbuminaemia, any-grade TEAE: 7 (6.5) n (%)
  Hyponatraemia, any-grade TEAE: 7 (6.5) n (%)
  Hyponatraemia, grade ≥3 TEAE: 3 (2.8) n (%)
  Malignant neoplasm progression, grade ≥3 TEAE: 5 (4.7) n (%)
  Nausea, any-grade TEAE: 24 (22.4) n (%)
  Oedema peripheral, any-grade TEAE: 16 (15.0) n (%)
  Vomiting, any-grade TEAE: 14 (13.1) n (%)
[1]; monotherapy and combination with pembrolizumab
  tolerability: generally well tolerated
[1]; monotherapy, safety-evaluable population
  patients with INCB001158-related TEAEs: 43 n
[1]; monotherapy, one patient, led to discontinuation
  immune-related TEAE of colitis: 0.9%
[1]; monotherapy, one patient, recovered/resolved
  serious INCB001158-related TEAE: grade 3 adrenal haemorrhage
[1]; up to 150 mg two times per day
  maximum tolerated dose: No maximum tolerated dose was reached
[2]; 150 mg two times per day, highest dose level tested, no symptomatic nor clinically significant urea cycle inhibition
  orotic acid levels: apparent increase in orotic acid levels
[2]; monotherapy, all asymptomatic
  patients with urinary orotic acid levels >10× the upper limit of normal: four
[3]; monotherapy 100 mg two times per day, Part 2 (n=73), one patient, urothelial cancer
  confirmed partial response: 1.4%
[3]; monotherapy dose escalation Part 1a (n=25)
  objective response: No patient in the monotherapy cohort had an objective response
[3]; monotherapy dose escalation Part 1a (n=25), five patients
  BOR of stable disease: 20.0%
[3]; [4]
  BOR: CR: 0 n (%)
  BOR: NE: 1 (4.0) n (%)
  BOR: PD: 19 (76.0) n (%)
  BOR: PR: 0 n (%)
  BOR: SD: 5 (20.0) n (%)
  ORR: 0 (0 to 13.7) n (%) (95% CI)
[3]; [5]
  PFS events: 21 (70.0) n (%)
  PFS, median (95% CI): 1.8 (1.8 to 1.9) mo
[3]; [6]
  BOR: CR: 0 n (%)
  BOR: Missing: 10 (13.7) n (%)
  BOR: NE: 3 (4.1) n (%)
  BOR: PD: 37 (50.7) n (%)
  BOR: SD: 22 (30.1) n (%)
  ORR: 1 (1.4) (0 to 7.4) n (%) (95% CI)
[3]; monotherapy dose expansion Part 2 total (n=73), well-differentiated urothelial cancer
  BOR: PR: 1 (1.4)† n (%)
[3]; [7]
  PFS events: 58 (75.3) n (%)
  PFS, median (95% CI): 1.9 (1.8 to 2.1) mo
